Assay results: ChEMBL document CHEMBL1154838, “Stolonoxides E and F, cytotoxic metabolites from the marine ascidian Stolonica socialis” (2010)

Columns and labels:
Format in all cases: functional
MDA-MB-231 = test: Cytotoxicity against human MDA-MB-231 cells after 72 hrs by SRB assay; details: MDA-MB-231, 72 h; for CC50: read-out: LC50 (the source's name)
Procedure, shortened: (§1)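 Cells kept in RPMI with 10% fetal calf serum, 2 mM L-glutamine, 100 U/mL penicillin/streptomycin, 37 °C, 5% CO2. Triplicate cultures exposed 72 h to 10 concentrations, 10 to 0.0026 µg/mL. Fixed in 1% glutaraldehyde 15 min, stained with 0.4% SRB 30 min at room temperature, extracted in 10 mM trizma base, absorbance read at 490 nm. GI50 from NCI algorithm, corrected for starting cell count. Doxorubicin positive control, DMSO vehicle.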

A549 = test: Cytotoxicity against human A549 cells after 72 hrs by SRB assay; details: A549, 72 h; procedure, shortened: as §1
HT-29 = test: Cytotoxicity against human HT-29 cells after 72 hrs by SRB assay; details: HT-29, 72 h; procedure, shortened: as §1

Question: What does the source list for `COc1cccc2c1C(=O)c1c(O)c3c(c(O)c1C2=O)C[C@@](O)(C(=O)CO)C[C@@H]3O[C@H]1C[C@H](N)[C@H](O)[C@H](C)O1` [DOXORUBICIN]?
Answer: GI50 (MDA-MB-231): 0.038 µM; TGI (MDA-MB-231): 0.31 µM; CC50 (MDA-MB-231): 2.41 µM; GI50 (A549): 0.062 µM; TGI (A549): 0.26 µM; GI50 (HT-29): 0.066 µM; TGI (HT-29): 0.4 µM

Question: How did the GI50 (MDA-MB-231) turn out when `O=C(O)C[C@@H]1CC[C@@H]([C@@H]2CC[C@@H](CCCCCCC3\C=C/C=C\C=C/C3)O2)OO1` (stereo not given in full) [STOLONOXIDE E] was run?
Answer: Its GI50 is 4.94 µM.

Question: What about the TGI (MDA-MB-231) of the same compound?
Answer: The TGI was 5.44 µM.

Question: What about the CC50 (MDA-MB-231) of the same compound?
Answer: The CC50 was 6.18 µM.

Question: What about the GI50 (A549) of the same compound?
Answer: Its GI50 is 7.91 µM.

Question: And the LC50 (A549)?
Answer: The LC50 was 8.65 µM.

Question: And the TGI (A549)?
Answer: The TGI was 8.16 µM.

Question: And the GI50 (HT-29)?
Answer: The GI50 was 3.96 µM.

Question: What about the LC50 (concentration killing 50% of starting cells) (HT-29) of the same compound?
Answer: The LC50 (concentration killing 50% of starting cells) was 6.67 µM.

Question: And the TGI (HT-29)?
Answer: Its TGI is 5.19 µM.

Question: How did the GI50 (MDA-MB-231) turn out when `O=C(O)C[C@@H]1CC[C@@H]([C@H]2CC[C@H](CCCCCCC3\C=C/C=C\C=C/C3)O2)OO1` (stereo not given in full) [STOLONOXIDE F] was run?
Answer: The GI50 was 4.7 µM.

Question: And the TGI (MDA-MB-231)?
Answer: Its TGI is 5.44 µM.

Question: What about the CC50 (MDA-MB-231) of the same compound?
Answer: The CC50 was 6.18 µM.

Question: What about the GI50 (A549) of the same compound?
Answer: The GI50 was 5.44 µM.

Question: What about the LC50 (A549) of the same compound?
Answer: Its LC50 is 6.67 µM.

Question: What about the TGI (A549) of the same compound?
Answer: The TGI was 5.93 µM.

Question: And the GI50 (HT-29)?
Answer: Its GI50 is 2.72 µM.

Question: What about the LC50 (concentration killing 50% of starting cells) (HT-29) of the same compound?
Answer: Its LC50 (concentration killing 50% of starting cells) is 3.71 µM.

Question: What about the TGI (HT-29) of the same compound?
Answer: The TGI was 3.21 µM.
